The values that follow come from ChEMBL document CHEMBL4138118, “Novel thioglycosyl analogs of glycosyltransferase substrates as antiviral compounds against classical swine fever virus and hepatitis C virus” (Eur J Med Chem, 2017).

Molecules are shown by their SMILES. Calls of active or inactive are those of the source. The rule behind the calls is not given here.

For series [1], the system named is Hepatitis C virus. Briefly: Antiviral activity against HCV genotype 2a JFH1 infected in human Huh7-J20 cells assessed as inhibition of viral assembly at 1.56 to 75 uM after 72 hrs by SEAP reporter assay. The class given is functional, organism-based. To be noted: Hepacivirus hominis, JFH-1. The method, boiled down:
(§1)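 Huh7-J20 SEAP reporter cells, infected with JFH-1 HCVcc, read-out SEAP chemiluminescence in supernatant after 72 h. Model 1: 1 h compound pretreatment, 3 h infection with compound, then compound-free medium. Model 2: same, with compound kept for the full 72 h. Model 3: 3 h infection, compound added afterwards only. DMSO control; three experiments.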
On the technique in general: In a reporter assay the amount or activity of a reporter protein is the signal.

Series [2] can be described thus: Selectivity index, ratio of CC50 for Huh7.5 cells to IC50 for HCV Jc1/JFH. The class given is toxicity. The following applies: human, read-out: Ratio CC50/IC50. The method, boiled down:
(§2)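 Selectivity index is CC50/IC50, taken from the cell viability assay (SK6 by MTS, Huh-7.5 by MTT) and the matching pseudo-plaque reduction assay.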

Series [3] in a line: Selectivity index, ratio of CC50 for SK6 cells to IC50 for CSFV. The following applies: pig, read-out: Ratio CC50/IC50. The class given is toxicity. The method, boiled down: as §2
Series [4] deals with Hepatitis C virus. Put plainly: Antiviral activity against HCV infected in human Huh7-J17 cells assessed as inhibition of viral RNA replication after 72 hrs by bright-glo luciferase reporter assay. The class given is functional, organism-based, Hepacivirus hominis. The method, boiled down: (§3)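 Huh7-J17 replicon cells seeded in 96-well plates together with compound, DMSO or sofosbuvir and incubated 72 h. Cells lysed and luciferase read with Bright-Glo. Values expressed as % of DMSO-treated cells; IC50 from dose-response fit; three experiments.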

Series [5] relates to Classical swine fever virus. Briefly: Inhibition of CSFV glycosyltransferase in SK6 cells assessed as downregulation of viral E2 levels under non-reducing condition after 48 hrs by Western blot method. The class given is cell-based. A general note: In western blotting, separated proteins are transferred to a membrane and probed.
A short description of series [6]: Effect on actin levels in SK6 cells at 3.75 to 30 uM under non-reducing condition after 48 hrs by Western blot method. The class given is ADME, cell-based, Sus scrofa. To be noted: pig.
The nature of series [7]: Effect on actin levels in human Huh7.5 cells at 3.12 to 75 uM under reducing condition after 48 hrs by Western blot method. The class given is ADME, cell-based. The method, boiled down:
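Huh-7.5 cells infected with HCV (MOI 0.1), washed after 1–6 h, then treated with inhibitor. Lysed in RIPA buffer with protease inhibitors after 48 h (methods; legend gives 72 h p.i.). 20 µg protein run on reducing SDS-PAGE; Western blot probed with anti-E1 mAb (1:2000) and anti-actin (1:1000).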

For series [8], the system named is Hepatitis C virus. Briefly: Antiviral activity against HCV genotype 2a JFH1 infected in human Huh7-J20 cells assessed as inhibition of viral RNA replication at 1.56 to 75 uM after 72 hrs by SEAP reporter assay. The class given is functional, organism-based. To be noted: Hepacivirus hominis, JFH-1. The method, boiled down:
as §1

Series [9] can be described thus: Cytotoxicity against human Huh7-J17 cells assessed as decrease in cell viability after 72 hrs by MTT assay. The class given is cell-based. The method, boiled down:
(§4)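 Uninfected Huh7-J17, Huh7-J20 or Huh-7.5 cells incubated with compound, then viability read by MTT. Time stated as 72 h for Huh7-J20 and Huh7-J17, and 48 h for Huh-7.5. Results expressed relative to DMSO-treated cells (100%); CC50 from the dose-response curve.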

In series [10] the test system is Hepatitis C virus. Briefly: Antiviral activity against HCV Jc1/JFH infected in human Huh7.5 cells assessed as downregulation of NS5B gene expression after 48 hrs by RT-PCR method. The class given is functional, organism-based. To be noted: Hepacivirus hominis. The method, boiled down: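 Huh-7.5 cells infected with HCV (MOI 0.1) for 4 h, washed, then cultured with compound for 48 h. Total RNA isolated; 1 µg reverse-transcribed with an NS5B-specific reverse primer, then PCR for NS5B. Band densitometry expressed as % of untreated infected control.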

For series [11], the system named is Classical swine fever virus. Put plainly: Antiviral activity against CSFV infected in SK6 cells assessed as reduction of pseudo-plaque formation after 2 days by immunoperoxidase monolayer assay. The class given is functional, organism-based. The following applies: 48 h.
The nature of series [12]: Cytotoxicity against SK6 cells assessed as reduction in cell viability after 2 days by MTS method. The class given is cell-based, Sus scrofa. To be noted: pig. The method, boiled down: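 SK6 viability by MTS (CellTiter 96 AQueous) assay; CC50 is the concentration reducing viability by 50%, taken from the dose-response curve.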
(In general: Tetrazolium dyes change colour on reduction, which living cells bring about.)

For series [13], the system named is Hepatitis C virus. Put plainly: Antiviral activity against HCV Jc1/JFH infected in human Huh7.5 cells assessed as reduction of pseudo-plaque formation after 72 hrs by immunoperoxidase monolayer assay. The class given is functional, organism-based. The method, boiled down: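 Huh-7.5 cells seeded at 1.5 × 10^4 per well, infected next day with Jc1/JFH HCVcc (genotype 2a) at MOI 0.1 for 3 h. Virus removed, medium with compound added; 72 h later cells fixed in cold methanol, permeabilized (0.5% Triton X-100), stained with anti-core antibody (1:300), HRP secondary. Pseudo-plaques counted by microscopy against untreated infected control; IC50 at 50% plaque reduction; three independent experiments.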

In series [14] the test system is Hepatitis C virus. Put plainly: Antiviral activity against HCV genotype 2a JFH1 infected in human Huh7-J20 cells assessed as inhibition of complete viral life cycle at 1.56 to 75 uM pretreated for 1 hr with cells followed by viral infection for 3 hrs and subsequent addition of fresh medium with compound measured after 72 hrs by SEAP reporter assay. The class given is functional, organism-based. To be noted: Hepacivirus hominis, JFH-1. The method, boiled down: as §1

Series [15] relates to Hepatitis C virus. Put plainly: Antiviral activity against HCV genotype 2a JFH1 infected in human Huh7-J20 cells assessed as inhibition of viral entry at 1.56 to 75 uM pretreated for 1 hr with cells followed by viral infection for 3 hrs and subsequent compound washout measured after 72 hrs by SEAP reporter assay. The following applies: Hepacivirus hominis, JFH-1. The class given is functional, organism-based. The method, boiled down: as §1

Series [16] in a line: Cytotoxicity against human Huh7-J20 cells assessed as decrease in cell viability at 1.56 to 75 uM after 72 hrs by MTT assay. The class given is cell-based. The method, boiled down:
as §4

Series [17] is described as follows: Cytotoxicity against human Huh7.5 cells assessed as reduction in cell viability after 72 hrs by MTT method. The class given is cell-based.
The test system of series [18] is Hepatitis C virus. Briefly: Antiviral activity against HCV infected in human Huh7-J17 cells assessed as inhibition of viral RNA replication at 75 uM after 72 hrs by bright-glo luciferase reporter assay relative to control. The class given is functional, Hepacivirus hominis. The method, boiled down: as §3

As usually defined, the inhibition is the drop in the measured response relative to a control, in per cent. One may read the IC50 as the concentration needed to halve the response being measured. The CC50 is the concentration that lowers cell viability or growth by half. `CC(=O)OC[C@H]1O[C@@H](Sc2ccc(NC(=O)[C@H]3O[C@@H](n4ccc(=O)[nH]c4=O)[C@H](O[Si](C)(C)C(C)(C)C)[C@@H]3O[Si](C)(C)C(C)(C)C)cn2)[C@H](OC(C)=O)[C@@H](OC(C)=O)[C@H]1OC(C)=O`: the inhibition entry in series [1], in series [8] and in series [14] was “Active” in each case. Moreover, the selectivity ratio in [2] was 24.7; in [3], 25.2. Also, the IC50 in series [4] was determined as 3.74 µM; in series [11] it was 6 µM; in series [13] (Huh7.5, 72 h) it was 7 µM. The inhibition entry in [5] was “Dose-dependent effect”. Also, the Activity result in [6] is “Non-Toxic”; in series [7] it was “Non-Toxic”; in [10], “Dose-dependent effect”; in [12] (48 h) it was “Dose-dependent effect”; in [13] (Hepacivirus hominis), “Dose-dependent effect”; in [16] it was “Non-Toxic”. The CC50 at 72 h was 245 µM in series [9] and 173 µM in [17]. Moreover, the CC50 at 48 h in series [12] (SK6 cells) was 151 µM. For the same compound, the inhibition result in [15] is “inactive”. Further, the inhibition at 75 µM in [18] came out at 90%.
